Source: ChEMBL document CHEMBL1667809, “Synthesis and in vitro antibacterial activity of 7-(3-alkoxyimino-5-amino/methylaminopiperidin-1-yl)fluoroquinolone derivatives” (Bioorg Med Chem Lett, 2011)
Values after ≈ are worked out from the molar mass of the structure shown.

What was measured:
[1] = system: Staphylococcus epidermidis; experiment: Ratio of compound MIC to GMFX MIC for methicillin-resistant Staphylococcus epidermidis 10-5; format: functional
[2] = system: Staphylococcus epidermidis; experiment: Antibacterial activity against methicillin-sensitive Staphylococcus epidermidis 10-4 after 18 to 24 hrs by agar dilution method; format: functional
In short: (§1)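 Agar dilution on Petri dishes, each inoculated with 10⁴ cfu of the strain and incubated at 35 °C for 18–24 h. MIC read as the lowest compound concentration giving no visible growth on the plate.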

Staphylococcus aureus [3] = experiment: Ratio of compound MIC to CPFX MIC for methicillin-sensitive Staphylococcus aureus 10-04; format: functional
Staphylococcus aureus [4] = experiment: Antibacterial activity against methicillin-sensitive Staphylococcus aureus 10-04 after 18 to 24 hrs by agar dilution method; format: functional; in short: as §1
[5] = system: Staphylococcus epidermidis; experiment: Ratio of compound MIC to CPFX MIC for methicillin-resistant Staphylococcus epidermidis 10-5; format: functional
Streptococcus pneumoniae = experiment: Antibacterial activity against Streptococcus pneumoniae 1001 after 18 to 24 hrs by agar dilution method; format: functional; in short: as §1
Staphylococcus aureus [6] = experiment: Ratio of compound MIC to GMFX MIC for methicillin-sensitive Staphylococcus aureus 10-04; format: functional
[7] = system: Staphylococcus epidermidis; experiment: Antibacterial activity against methicillin-resistant Staphylococcus epidermidis 10-5 after 18 to 24 hrs by agar dilution method; format: functional
In short: (§2)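 Agar dilution on Petri dishes, each inoculated with 10⁴ cfu. Plates incubated at 35 °C for 18–24 h. MIC taken as the lowest test-compound concentration giving no visible growth on the plate. Reference drugs gemifloxacin, ciprofloxacin and levofloxacin run alongside for comparison.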

Escherichia coli [8] = experiment: Antibacterial activity against Escherichia coli ATCC 25922 after 18 to 24 hrs by agar dilution method; format: functional; in short: as §1
Staphylococcus aureus [9] = experiment: Ratio of compound MIC to LVFX MIC for methicillin-sensitive Staphylococcus aureus 10-04; format: functional
Pseudomonas aeruginosa [10] = experiment: Antibacterial activity against Pseudomonas aeruginosa 10-1 after 18 to 24 hrs by agar dilution method; format: functional; in short: as §1
Streptococcus pyogenes [11] = experiment: Ratio of compound MIC to CPFX MIC for Streptococcus hemolyticus 1002; format: functional
Staphylococcus aureus [12] = experiment: Antibacterial activity against methicillin-resistant Staphylococcus aureus 10-05 after 18 to 24 hrs by agar dilution method; format: functional; in short: as §2
Streptococcus pyogenes [13] = experiment: Antibacterial activity against Streptococcus hemolyticus 1002 after 18 to 24 hrs by agar dilution method; format: functional; in short: as §1
Pseudomonas aeruginosa [14] = experiment: Antibacterial activity against Pseudomonas aeruginosa ATCC 27853 after 18 to 24 hrs by agar dilution method; format: functional; in short: as §1
Klebsiella pneumoniae = experiment: Antibacterial activity against Klebsiella pneumoniae 10-1 after 18 to 24 hrs by agar dilution method; format: functional; in short: as §1
[15] = system: Staphylococcus epidermidis; experiment: Ratio of compound MIC to LVFX MIC for methicillin-resistant Staphylococcus epidermidis 10-5; format: functional
[16] = Cytotoxicity against african green monkey Vero cells after 24 hrs; format: cell-based; conditions: chlorocebus sabaeus
In short: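 Vero cells exposed to graded compound concentrations for 24 h, then viability assessed; CC₅₀ derived from the viability data.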

Streptococcus pyogenes [17] = experiment: Ratio of compound MIC to LVFX MIC for Streptococcus hemolyticus 1002; format: functional
Streptococcus pyogenes [18] = experiment: Ratio of compound MIC to GMFX MIC for Streptococcus hemolyticus 1002; format: functional
Escherichia coli [19] = experiment: Antibacterial activity against Escherichia coli 10-02 after 18 to 24 hrs by agar dilution method; format: functional; in short: as §1
Staphylococcus aureus [20] = experiment: Antibacterial activity against Staphylococcus aureus ATCC 25923 after 18 to 24 hrs by agar dilution method; format: functional; in short: as §1
Staphylococcus aureus [21] = experiment: Ratio of compound MIC to GMFX MIC for methicillin-resistant Staphylococcus aureus 10-05; format: functional
Staphylococcus aureus [22] = experiment: Ratio of compound MIC to CPFX MIC for methicillin-resistant Staphylococcus aureus 10-05; format: functional
Staphylococcus aureus [23] = experiment: Ratio of compound MIC to LVFX MIC for methicillin-resistant Staphylococcus aureus 10-05; format: functional

| SMILES | Ratio [1] | MIC [2] | Ratio (Staphylococcus aureus [3]) | MIC (Staphylococcus aureus [4]) | Ratio [5] | MIC (Streptococcus pneumoniae) | Ratio (Staphylococcus aureus [6]) | MIC [7] | MIC (Escherichia coli [8]) | Ratio (Staphylococcus aureus [9]) | MIC (Pseudomonas aeruginosa [10]) | MIC (Staphylococcus aureus [12]) | MIC (Streptococcus pyogenes [13]) | MIC (Pseudomonas aeruginosa [14]) | MIC (Klebsiella pneumoniae) | Ratio [15] | CC50 at 24 h [16] | MIC (Escherichia coli [19]) | MIC (Staphylococcus aureus [20]) | further results |
| --- | --- | --- | --- | --- | --- | --- | --- | --- | --- | --- | --- | --- | --- | --- | --- | --- | --- | --- | --- | --- |
| CO/N=C1\CC(N)CN(c2c(F)cc3c(=O)c(C(=O)O)cn(C4CC4)c3c2OC)C1 (stereo unspecified) | 2 | 2 µg/mL (≈ 4.78 µM) | 4 | 0.5 µg/mL (≈ 1.19 µM) | 4 | 0.25 µg/mL (≈ 0.597 µM) | 4 | 4 µg/mL (≈ 9.56 µM) | 0.25 µg/mL (≈ 0.597 µM) | 4 | 4 µg/mL (≈ 9.56 µM) | 4 µg/mL (≈ 9.56 µM) | 4 µg/mL (≈ 9.56 µM) | 4 µg/mL (≈ 9.56 µM) | 64 µg/mL (≈ 153 µM) | 2 | 885 µM | 0.25 µg/mL (≈ 0.597 µM) | 0.25 µg/mL (≈ 0.597 µM) | Ratio (Streptococcus pyogenes [11]): 2; Ratio (Streptococcus pyogenes [17]): 2; Ratio (Streptococcus pyogenes [18]): 2 |
| CCO/N=C1\CC(N)CN(c2c(F)cc3c(=O)c(C(=O)O)cn(C4CC4)c3c2OC)C1 (stereo unspecified) | 4 | 1 µg/mL (≈ 2.31 µM) | 16 | 0.125 µg/mL (≈ 0.289 µM) | 8 | 0.125 µg/mL (≈ 0.289 µM) | 16 | 2 µg/mL (≈ 4.62 µM) | 0.25 µg/mL (≈ 0.578 µM) | 16 | > 128 µg/mL | 2 µg/mL (≈ 4.62 µM) | 8 µg/mL (≈ 18.5 µM) | 8 µg/mL (≈ 18.5 µM) | 128 µg/mL (≈ 296 µM) | 4 | 879 µM | 0.25 µg/mL (≈ 0.578 µM) | 0.25 µg/mL (≈ 0.578 µM) | Ratio (Staphylococcus aureus [21]): 2; Ratio (Staphylococcus aureus [22]): 2; Ratio (Staphylococcus aureus [23]): 2 |
| CNC1C/C(=N\OC)CN(c2c(F)cc3c(=O)c(C(=O)O)cn(C4CC4)c3c2OC)C1 (stereo unspecified) | 2 | 1 µg/mL (≈ 2.31 µM) | 4 | 0.5 µg/mL (≈ 1.16 µM) | 4 | 0.5 µg/mL (≈ 1.16 µM) | 4 | 4 µg/mL (≈ 9.25 µM) | 0.25 µg/mL (≈ 0.578 µM) | 4 | 128 µg/mL (≈ 296 µM) | 2 µg/mL (≈ 4.62 µM) | 8 µg/mL (≈ 18.5 µM) | 64 µg/mL (≈ 148 µM) | 128 µg/mL (≈ 296 µM) | 2 | 1090 µM | 0.25 µg/mL (≈ 0.578 µM) | 0.5 µg/mL (≈ 1.16 µM) | – |
| CCO/N=C1\CC(NC)CN(c2c(F)cc3c(=O)c(C(=O)O)cn(C4CC4)c3c2OC)C1 (stereo unspecified) | 2 | 0.25 µg/mL (≈ 0.56 µM) | 4 | 0.5 µg/mL (≈ 1.12 µM) | 4 | 1 µg/mL (≈ 2.24 µM) | 4 | 4 µg/mL (≈ 8.96 µM) | 0.25 µg/mL (≈ 0.56 µM) | 4 | 128 µg/mL (≈ 287 µM) | 8 µg/mL (≈ 17.9 µM) | 128 µg/mL (≈ 287 µM) | 128 µg/mL (≈ 287 µM) | 128 µg/mL (≈ 287 µM) | 2 | 1520 µM | 0.25 µg/mL (≈ 0.56 µM) | 0.5 µg/mL (≈ 1.12 µM) | – |
| CCO/N=C1\CC(N)CN(c2c(F)cc3c(=O)c(C(=O)O)cn(C4CC4)c3c2F)C1 (stereo unspecified) | 2 | 0.5 µg/mL (≈ 1.19 µM) | 4 | 0.5 µg/mL (≈ 1.19 µM) | 4 | 0.25 µg/mL (≈ 0.595 µM) | 4 | 4 µg/mL (≈ 9.51 µM) | 0.25 µg/mL (≈ 0.595 µM) | 4 | > 128 µg/mL | 4 µg/mL (≈ 9.51 µM) | 64 µg/mL (≈ 152 µM) | 8 µg/mL (≈ 19 µM) | 64 µg/mL (≈ 152 µM) | 2 | 1320 µM | 0.25 µg/mL (≈ 0.595 µM) | 0.25 µg/mL (≈ 0.595 µM) | – |
| CNC1C/C(=N\OC)CN(c2c(F)cc3c(=O)c(C(=O)O)cn(C4CC4)c3c2F)C1 (stereo unspecified) | 2 | 2 µg/mL (≈ 4.76 µM) | – | 2 µg/mL (≈ 4.76 µM) | – | 1 µg/mL (≈ 2.38 µM) | – | 2 µg/mL (≈ 4.76 µM) | 0.25 µg/mL (≈ 0.595 µM) | – | 128 µg/mL (≈ 304 µM) | 8 µg/mL (≈ 19 µM) | 8 µg/mL (≈ 19 µM) | 8 µg/mL (≈ 19 µM) | 128 µg/mL (≈ 304 µM) | 2 | 1020 µM | 0.25 µg/mL (≈ 0.595 µM) | 0.25 µg/mL (≈ 0.595 µM) | – |
| CCO/N=C1\CC(NC)CN(c2c(F)cc3c(=O)c(C(=O)O)cn(C4CC4)c3c2F)C1 (stereo unspecified) | 2 | 0.5 µg/mL (≈ 1.15 µM) | 4 | 0.25 µg/mL (≈ 0.575 µM) | – | 1 µg/mL (≈ 2.3 µM) | 4 | 2 µg/mL (≈ 4.6 µM) | 0.25 µg/mL (≈ 0.575 µM) | 4 | > 128 µg/mL | 4 µg/mL (≈ 9.21 µM) | 128 µg/mL (≈ 295 µM) | 128 µg/mL (≈ 295 µM) | > 128 µg/mL | 2 | 1010 µM | 0.5 µg/mL (≈ 1.15 µM) | 0.5 µg/mL (≈ 1.15 µM) | – |
| CCO/N=C1\CC(N)CN(c2c(F)cc3c(=O)c(C(=O)O)cn(C4CC4)c3c2OC(F)F)C1 (stereo unspecified) | 2 | 0.25 µg/mL (≈ 0.534 µM) | 4 | 0.25 µg/mL (≈ 0.534 µM) | – | 1 µg/mL (≈ 2.13 µM) | 4 | 1 µg/mL (≈ 2.13 µM) | 0.25 µg/mL (≈ 0.534 µM) | 4 | > 128 µg/mL | 4 µg/mL (≈ 8.54 µM) | 128 µg/mL (≈ 273 µM) | 128 µg/mL (≈ 273 µM) | > 128 µg/mL | 2 | 1520 µM | 0.25 µg/mL (≈ 0.534 µM) | 0.5 µg/mL (≈ 1.07 µM) | – |
| CCO/N=C1\CC(N)CN(c2c(F)cc3c(=O)c(C(=O)O)cn4c3c2OC[C@@H]4C)C1 (stereo partly specified) | 4 | 0.5 µg/mL (≈ 1.19 µM) | 4 | 0.5 µg/mL (≈ 1.19 µM) | 8 | 0.25 µg/mL (≈ 0.597 µM) | 4 | 2 µg/mL (≈ 4.78 µM) | 0.25 µg/mL (≈ 0.597 µM) | 4 | 32 µg/mL (≈ 76.5 µM) | 4 µg/mL (≈ 9.56 µM) | 8 µg/mL (≈ 19.1 µM) | 8 µg/mL (≈ 19.1 µM) | 64 µg/mL (≈ 153 µM) | 4 | 1240 µM | 0.25 µg/mL (≈ 0.597 µM) | 0.25 µg/mL (≈ 0.597 µM) | – |
